These results are taken from ChEMBL document CHEMBL1124987, “7-Deaza-2-phenyladenines: structure-activity relationships of potent A1 selective adenosine receptor antagonists” (J Med Chem, 1990).

Calls of active or inactive are those of the source. The rule behind the calls is not given here.

For one assay, the target named is T1, Adenosine receptor A1 (Rattus norvegicus, UniProt P25099).
T1 sequence (P25099 whole entry): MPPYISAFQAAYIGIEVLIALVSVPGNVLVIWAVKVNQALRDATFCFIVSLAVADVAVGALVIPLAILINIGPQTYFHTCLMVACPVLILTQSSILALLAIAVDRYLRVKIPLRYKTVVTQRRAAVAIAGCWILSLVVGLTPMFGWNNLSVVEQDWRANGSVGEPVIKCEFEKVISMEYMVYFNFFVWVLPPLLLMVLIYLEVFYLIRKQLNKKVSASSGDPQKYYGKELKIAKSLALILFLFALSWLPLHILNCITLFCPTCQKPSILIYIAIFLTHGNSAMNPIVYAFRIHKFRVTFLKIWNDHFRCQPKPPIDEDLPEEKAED
Kind of assay: Binding affinity against Adenosine A1 receptor from rat brain membrane using [3H]R-PIA as radioligand. The method in brief: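 Rat cerebral cortical membranes; displacement of [3H]-(R)-PIA (Kd 1 nM) by a range of test concentrations. Nonspecific binding defined with 5 mM theophylline. Triplicate determinations in three separate experiments. IC50 converted to Ki via Cheng-Prusoff.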

The target in another assay is Adenosine A2 receptor (Rattus norvegicus, UniProt P29276+P30543). Kind of assay: Binding affinity against Adenosine A2 receptor from rat striatal membrane using [3H]NECA as radioligand.
In assay [1] the target is T2, Adenosine A2 receptor (Rattus norvegicus) (UniProt P29276+P30543). In words: Inhibition of adenylate cyclase stimulation via Adenosine A2 receptor by NECA in rat pheochromocytoma PC12 cells. It counts as functional, cell-based. As to conditions: PC-12. The method in brief: (§1)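 Membranes from rat pheochromocytoma PC12 cells; adenylate cyclase activated via A2 receptors by NECA, measured with a range of antagonist concentrations. K_B from the Schild equation using the ratio of NECA EC50 values with and without antagonist. Means ± SEM of three separate experiments in triplicate.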

In assay [2] the target is T2, Adenosine A2 receptor (Rattus norvegicus). In words: Inhibition of adenylate cyclase stimulation via Adenosine A2 receptor by NECA in rat striatal membrane. It counts as functional, cell membranes. As to conditions: Striatum. Summed up:
(§2)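 Rat striatal membranes; adenylate cyclase stimulated by NECA through A2 receptors, with antagonist present or absent. K_B derived by Schild equation from the NECA EC50 ratio with versus without antagonist.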

Assay [3] has the same target. In words: Inhibition of adenylate cyclase stimulation via Adenosine A2 receptor by NECA in rat striatal membrane; b= No effect. It is filed as functional. Summed up: as §2
For assay [4], the target named is T3, Adenosine receptor A1 (Rattus norvegicus) (UniProt P25099).
T3 sequence (whole entry): T1 sequence (P25099 whole entry)
Kind of assay: Reversal of adenylate cyclase inhibition via Adenosine A1 receptor by R-PIA in rat fat cells. It counts as functional, cell-based. Summed up: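 Rat fat cell membranes; adenylate cyclase inhibited by R-PIA through A1 receptors, and antagonist reversal measured. K_B calculated with the Schild equation from the ratio of R-PIA IC50 values with and without antagonist.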

Assay [5] deals with T2, Adenosine A2 receptor (Rattus norvegicus). Kind of assay: Inhibition of adenylate cyclase activity via A2 receptors by NECA in rat PC12 cells; c = Noncompetitive inhibition. As to conditions: PC-12. It is filed as functional, cell-based. Summed up: as §1

By Ki is commonly meant a measure of affinity in units of concentration, obtained from inhibition or displacement. Read a low Ki as a stronger hold on the target.

For the compound `O=c1[nH]cnc2c1c1c(n2-c2ccccc2)CCCC1`, on Adenosine receptor A1, the Ki came to 2.07 µM.

`Cc1[nH]c2nc(-c3ccccc3Cl)nc(N)c2c1C`: the inhibition constant Ki worked out at 5.17 µM on Adenosine receptor A1 and 85.6 µM on Adenosine A2 receptor.

Turning to `Cc1[nH]c2nc(-c3cccc(Cl)c3)nc(N)c2c1C`, the Ki at Adenosine receptor A1 stood at 0.73 µM; on Adenosine A2 receptor, 20.8 µM.

As to `Oc1ncnc2c1c1c(n2-c2ccccc2)CCCC1`, the values for the Kb in assay [1] and in assay [2] were 0.87 µM and 1.76 µM, respectively. For the same compound, on Adenosine A2 receptor, the inhibitory constant (Ki) was found to be 1.35 µM.

Turning to `Cc1[nH]c2nc(-c3ccc(Cl)cc3)nc(N)c2c1C`, the Ki on Adenosine receptor A1 was 1.24 µM; at Adenosine A2 receptor, 35.6 µM.

As to `COc1cccc(-n2c(C)c(C)c3c(N)ncnc32)c1OC`, the affinity on Adenosine receptor A1, expressed as Ki, was 54.3 µM.

For `Cc1c(C)n(-c2ccccc2)c2nc(-c3ccc(Cl)cc3)nc(N)c12`, in assay [3], the Kb result is “inactive”. Also, the Kb in assay [4] is 0.057 µM; in assay [5], “Non-competitive inhibition”. Moreover, the results for the Ki on Adenosine receptor A1 and on Adenosine A2 receptor were 0.122 µM and > 250 µM, respectively.

`Nc1ncnc2c1c(C=O)c(C=O)n2-c1ccccc1`: the Ki was 50.1 µM on Adenosine receptor A1 and 76.3 µM at Adenosine A2 receptor.

In the case of `Clc1ncnc2c1c1ccccc1n2-c1ccccc1`, the figures for the inhibition constant (Ki) on Adenosine receptor A1 and on Adenosine A2 receptor were 2.42 µM and 4.06 µM, respectively.

For the compound `CS(=O)(=O)c1nc(S(C)(=O)=O)c2c3c(n(-c4ccccc4)c2n1)CCCC3`, the Ki on Adenosine receptor A1 turned out to be 16.9 µM; on Adenosine A2 receptor, 157 µM.

`Oc1ncnc2c1c1ccccc1n2-c1ccccc1`: the Kb in assay [1] came out at 0.22 µM; in assay [4], 1.4 µM. Further, at Adenosine A2 receptor, the Ki turned out to be 1.44 µM.

For the compound `CCCCCCn1c(C)c(C)c2c(N)ncnc21`, the Kb in assay [1] is 42 µM. Further, the Ki at Adenosine receptor A1 came out at 60 µM; on Adenosine A2 receptor it was 263 µM.

Take `c1ccc(-n2c3ccccc3c3c(NC4CCCCC4)ncnc32)cc1`: the Ki on Adenosine receptor A1 came to 1.96 µM; on Adenosine A2 receptor, 133 µM.

For `Cc1c(C)n(Cc2ccc(Br)cc2)c2ncnc(N)c12`, the Ki on Adenosine receptor A1 is > 100 µM; on Adenosine A2 receptor, 154.9 µM.

Take `Cc1nc(N)c2c(C)c(C)n(-c3ccccc3)c2n1`: the values for the inhibitory constant (Ki) on Adenosine receptor A1 and on Adenosine A2 receptor were 30.4 µM and 203 µM, respectively.

`Sc1nc(S)c2c3c(n(-c4ccccc4)c2n1)CCCC3`: the Ki on Adenosine receptor A1 is 84.8 µM; on Adenosine A2 receptor, > 250 µM.

With `Cc1[nH]c2ncnc(N)c2c1C`, the Ki at Adenosine receptor A1 came to 55 µM; on Adenosine A2 receptor it was 208 µM.

Take `Cc1[nH]c2ncnc(O)c2c1C`: in assay [1], the Kb worked out at 33 µM. Besides, the Ki came out at 58 µM at Adenosine receptor A1 and 176 µM on Adenosine A2 receptor.

For `Cc1c(C)n(C(C)c2ccccc2)c2nc(-c3cccc(Cl)c3)nc(N)c12` (centres undefined), the inhibitory constant (Ki) at Adenosine receptor A1 turned out to be 0.028 µM; on Adenosine A2 receptor it was 59.9 µM.

For the compound `O=c1[nH]cnc2c1c1ccccc1n2-c1ccccc1`, at Adenosine receptor A1, the affinity, expressed as Ki, was 0.88 µM.

Regarding `Cc1nc(N)c2c(C)c(C)[nH]c2n1`, the Ki was 88 µM on Adenosine receptor A1 and > 250 µM on Adenosine A2 receptor.

Take `NNc1ncnc2c1c1ccccc1n2-c1ccccc1`: the inhibitory constant (Ki) at Adenosine receptor A1 came out at 8.42 µM; on Adenosine A2 receptor, 7.71 µM.

In the case of `C=CCn1c(C)c(C)c2c(N)ncnc21`, the Kb in assay [1] is 40 µM. Besides, the inhibitory constant (Ki) on Adenosine receptor A1 turned out to be 49 µM; on Adenosine A2 receptor it was 83 µM.

As to `Cc1c(C)n(C(C)c2ccccc2)c2nc(-c3ccccc3Cl)nc(N)c12` (centres undefined), the Ki on Adenosine receptor A1 came to 0.052 µM; on Adenosine A2 receptor, 28.1 µM.

With `Cc1c(C)n(-c2ccccc2)c2ncnc(N)c12`, the Kb in assay [1] amounted to 62 µM; in assay [4], 22 µM. The Ki stood at 18 µM on Adenosine receptor A1 and 123 µM at Adenosine A2 receptor.

As for `Cc1c(C)n([C@H]2C[C@H](O)[C@@H](CO)O2)c2ncnc(N)c12`, the inhibitory constant (Ki) at Adenosine receptor A1 and at Adenosine A2 receptor was > 250 µM throughout.

On to `Nc1ncnc2c1c(C(=O)O)c(C(=O)O)n2-c1ccccc1`, for which affinity on Adenosine receptor A1 was put at a Ki of 67 µM.

In the case of `Nc1ncnc2c1ccn2-c1ccccc1`, the Kb in assay [1] was determined as 17 µM; in assay [4], 4.6 µM. Moreover, the figures for the inhibition constant (Ki) at Adenosine receptor A1 and on Adenosine A2 receptor were 3.1 µM and 25 µM, respectively.

As to `Cc1c(C)n(-c2ccccc2)c2nc(-c3ccccc3Cl)nc(N)c12`, the Ki is 0.99 µM at Adenosine receptor A1 and 40.7 µM at Adenosine A2 receptor.

Take `Cc1c(C)n([C@H](C)c2ccccc2)c2nc(-c3ccccc3)nc(N)c12`: the Kb in assay [1] worked out at 3.06 µM; in assay [4], 0.0038 µM. The inhibition constant (Ki) was found to be 0.0047 µM on Adenosine receptor A1 and 3.71 µM at Adenosine A2 receptor.

For `Cc1[nH]c2nc(-c3ccccc3)nc(N)c2c1C`, the Kb in assay [1] stood at 5.5 µM; in assay [4], 0.8 µM. The results for the Ki on Adenosine receptor A1 and on Adenosine A2 receptor were 1.49 µM and 21.3 µM, respectively.

Consider `CSc1nc(SC)c2c3c(n(-c4ccccc4)c2n1)CCCC3`, for which the Ki is 97.8 µM on Adenosine receptor A1 and > 250 µM at Adenosine A2 receptor.

Consider `Nc1ncnc2c1c1ccccc1n2-c1ccccc1`, for which the values for the Kb in assay [1], in assay [4] and in assay [2] were 1.73 µM, 3.3 µM and 14 µM, respectively. Moreover, the inhibition constant Ki on Adenosine receptor A1 is 1.95 µM; at Adenosine A2 receptor, 5.98 µM.

As for `Cc1c(C)n(-c2ccccc2)c2nc(-c3ccccc3)nc(N)c12`, the inhibitory constant (Ki) on Adenosine receptor A1 came to 0.036 µM; at Adenosine A2 receptor, 0.024 µM.

Consider `Nc1ncnc2c1c1c(n2-c2ccccc2)CCCC1`, for which the figures for the Kb in assay [1] and in assay [2] were 7.5 µM and 31.6 µM, respectively. Also, the Ki on Adenosine receptor A1 turned out to be 3.24 µM; on Adenosine A2 receptor it was 10.9 µM.

`Cc1c(C)n([C@@H](C)c2ccccc2)c2nc(-c3ccccc3)nc(N)c12`: the values for the inhibition constant Ki at Adenosine receptor A1 and at Adenosine A2 receptor were 0.165 µM and 80.8 µM, respectively.
